Several values for one entry are separate records, joined by “and”; a condition that tells them apart may be missing. Equal values may be shown once.
Tested on: U2OS
Assay: Multiplex assay against U2OS
Format: toxicity, cell-based
Conditions: human
In short: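 Values for tubulin, mitochondrial-mass and membrane-permeability phenotypes are per cents of cells with healthy nuclei. These cells were identified by CellPathfinder machine-learning gating of live cells that had been stained at seeding with Hoechst33342, BioTracker Green Microtubule Cytoskeleton Dye, MitoTracker Red and Annexin V Alexa Fluor 680 and imaged on a CQ1 microscope at 37°C and 5% CO2 after compound addition. The gating first set Hoechst high-intensity objects apart from normal cells, then split normal cells into healthy, pyknosed or fragmented nuclei, and pyknosed cells into mitotic or apoptotic.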

[1] = 12 h, 1 µM, compound concentration 1 uM
[2] = 12 h, 10 µM, compound concentration 10 uM
[3] = 24 h, 1 µM, compound concentration 1 uM
[4] = 24 h, 10 µM, compound concentration 10 uM
[5] = 48 h, 1 µM, compound concentration 1 uM
[6] = 48 h, 10 µM, compound concentration 10 uM

## Nc1nc(CC(=O)Nc2ccc(CCNC[C@H](O)c3ccccc3)cc2)cs1 [MIRABEGRON]
[1]
  Population Apoptotic (%): 86% and 100%
  Population Fragmented Nuclei (%): 24% and 13%
  Population Healthy Nuclei (%): 62% and 74%
  Population Hoechst High Intensity Objects (%): 1% and 0%
  Population Membrane Permeable-Phenotype (%): 6% and 5%
  Population Mitochondria Different-Phenotype (%): 3% and 2%
  Population Mitotic Cells (%): 13% and 0%
  Population Normal (%): 98% and 99%
  Population Pyknosed Nuclei (%): 12%
  Population Tubulin-Different-Phenotype (%): 4% and 5%
  Total Cell Count: 240 and 107
[2]
  Population Apoptotic (%): 86% and 66%
  Population Fragmented Nuclei (%): 18% and 21%
  Population Healthy Nuclei (%): 70% and 71%
  Population Hoechst High Intensity Objects (%): 1% and 0%
  Population Membrane Permeable-Phenotype (%): 6% and 7%
  Population Mitochondria Different-Phenotype (%): 2% and 3%
  Population Mitotic Cells (%): 13% and 33%
  Population Normal (%): 98% and 99%
  Population Pyknosed Nuclei (%): 11% and 6%
  Population Tubulin-Different-Phenotype (%): 4% and 1%
  Total Cell Count: 319 and 136
[3]
  Population Apoptotic (%): 82% and 58%
  Population Fragmented Nuclei (%): 21% and 11%
  Population Healthy Nuclei (%): 70% and 79%
  Population Hoechst High Intensity Objects (%): 2% and 0%
  Population Membrane Permeable-Phenotype (%): 4% and 9%
  Population Mitochondria Different-Phenotype (%): 2% and 3%
  Population Mitotic Cells (%): 17% and 41%
  Population Normal (%): 97% and 99%
  Population Pyknosed Nuclei (%): 8% and 9%
  Population Tubulin-Different-Phenotype (%): 3% and 7%
  Total Cell Count: 289 and 125
[4]
  Population Apoptotic (%): 86% and 76%
  Population Fragmented Nuclei (%): 17% and 20%
  Population Healthy Nuclei (%): 75% and 71%
  Population Hoechst High Intensity Objects (%): 1%
  Population Membrane Permeable-Phenotype (%): 5% and 9%
  Population Mitochondria Different-Phenotype (%): 3% and 5%
  Population Mitotic Cells (%): 13% and 23%
  Population Normal (%): 98%
  Population Pyknosed Nuclei (%): 7%
  Population Tubulin-Different-Phenotype (%): 3% and 4%
  Total Cell Count: 405 and 167
[5]
  Population Apoptotic (%): 84% and 78%
  Population Fragmented Nuclei (%): 17% and 12%
  Population Healthy Nuclei (%): 72% and 74%
  Population Hoechst High Intensity Objects (%): 2%
  Population Membrane Permeable-Phenotype (%): 4% and 8%
  Population Mitochondria Different-Phenotype (%): 3%
  Population Mitotic Cells (%): 15% and 21%
  Population Normal (%): 97%
  Population Pyknosed Nuclei (%): 9% and 13%
  Population Tubulin-Different-Phenotype (%): 3% and 7%
  Total Cell Count: 394 and 179
[6]
  Population Apoptotic (%): 87% and 70%
  Population Fragmented Nuclei (%): 14%
  Population Healthy Nuclei (%): 74% and 78%
  Population Hoechst High Intensity Objects (%): 2%
  Population Membrane Permeable-Phenotype (%): 5% and 3%
  Population Mitochondria Different-Phenotype (%): 2% and 3%
  Population Mitotic Cells (%): 12% and 29%
  Population Normal (%): 97%
  Population Pyknosed Nuclei (%): 10% and 7%
  Population Tubulin-Different-Phenotype (%): 2% and 1%
  Total Cell Count: 534 and 232

## COc1ccc2c(c1OCc1ccccc1)C[C@@H](C(=O)O)N(C(=O)C(c1ccccc1)c1ccccc1)C2 [OLODANRIGAN]
[1]
  Population Apoptotic (%): 82% and 66%
  Population Fragmented Nuclei (%): 31% and 18%
  Population Healthy Nuclei (%): 59% and 75%
  Population Hoechst High Intensity Objects (%): 2% and 3%
  Population Membrane Permeable-Phenotype (%): 4% and 6%
  Population Mitochondria Different-Phenotype (%): 0% and 4%
  Population Mitotic Cells (%): 17% and 33%
  Population Normal (%): 97% and 96%
  Population Pyknosed Nuclei (%): 8% and 5%
  Population Tubulin-Different-Phenotype (%): 1% and 2%
  Total Cell Count: 286 and 112
[2]
  Population Apoptotic (%): 78% and 81%
  Population Fragmented Nuclei (%): 30% and 26%
  Population Healthy Nuclei (%): 64% and 63%
  Population Hoechst High Intensity Objects (%): 1% and 0%
  Population Membrane Permeable-Phenotype (%): 6% and 2%
  Population Mitochondria Different-Phenotype (%): 1%
  Population Mitotic Cells (%): 21% and 18%
  Population Normal (%): 98% and 99%
  Population Pyknosed Nuclei (%): 5% and 10%
  Population Tubulin-Different-Phenotype (%): 2%
  Total Cell Count: 273 and 110
[3]
  Population Apoptotic (%): 87% and 55%
  Population Fragmented Nuclei (%): 25% and 18%
  Population Healthy Nuclei (%): 64% and 74%
  Population Hoechst High Intensity Objects (%): 0% and 2%
  Population Membrane Permeable-Phenotype (%): 2% and 9%
  Population Mitochondria Different-Phenotype (%): 0% and 6%
  Population Normal (%): 99% and 97%
  Population Pyknosed Nuclei (%): 10% and 6%
  Population Tubulin-Different-Phenotype (%): 2% and 5%
  Total Cell Count: 311 and 143
[4]
  Population Apoptotic (%): 83% and 50%
  Population Fragmented Nuclei (%): 27% and 22%
  Population Healthy Nuclei (%): 66% and 72%
  Population Hoechst High Intensity Objects (%): 1% and 0%
  Population Membrane Permeable-Phenotype (%): 4%
  Population Mitochondria Different-Phenotype (%): 0% and 1%
  Population Normal (%): 98% and 100%
  Population Pyknosed Nuclei (%): 5% and 4%
  Population Tubulin-Different-Phenotype (%): 1% and 2%
  Total Cell Count: 318 and 123
[5]
  Population Apoptotic (%): 91% and 78%
  Population Fragmented Nuclei (%): 22% and 14%
  Population Healthy Nuclei (%): 70% and 77%
  Population Hoechst High Intensity Objects (%): 3% and 4%
  Population Membrane Permeable-Phenotype (%): 4% and 3%
  Population Mitochondria Different-Phenotype (%): 1% and 3%
  Population Mitotic Cells (%): 8% and 21%
  Population Normal (%): 96% and 95%
  Population Pyknosed Nuclei (%): 7%
  Population Tubulin-Different-Phenotype (%): 2%
  Total Cell Count: 483 and 184
[6]
  Population Apoptotic (%): 88% and 85%
  Population Fragmented Nuclei (%): 20% and 18%
  Population Healthy Nuclei (%): 71% and 77%
  Population Hoechst High Intensity Objects (%): 1%
  Population Membrane Permeable-Phenotype (%): 5% and 7%
  Population Mitochondria Different-Phenotype (%): 1% and 6%
  Population Mitotic Cells (%): 11% and 14%
  Population Normal (%): 98%
  Population Pyknosed Nuclei (%): 8% and 4%
  Population Tubulin-Different-Phenotype (%): 3% and 5%
  Total Cell Count: 451 and 163

## Cc1cc(NC(=O)NCCN2CCC(O)(Cc3ccccc3)CC2)c2ccccc2n1 [PALOSURAN]
[1]
  Population Apoptotic (%): 80% and 71%
  Population Fragmented Nuclei (%): 27% and 19%
  Population Healthy Nuclei (%): 65% and 71%
  Population Hoechst High Intensity Objects (%): 1% and 0%
  Population Membrane Permeable-Phenotype (%): 4% and 2%
  Population Mitochondria Different-Phenotype (%): 2% and 0%
  Population Mitotic Cells (%): 20% and 28%
  Population Normal (%): 98% and 100%
  Population Pyknosed Nuclei (%): 6% and 9%
  Population Tubulin-Different-Phenotype (%): 1%
  Total Cell Count: 220 and 145
[2]
  Population Apoptotic (%): 72% and 66%
  Population Fragmented Nuclei (%): 30% and 17%
  Population Healthy Nuclei (%): 59% and 70%
  Population Hoechst High Intensity Objects (%): 3%
  Population Membrane Permeable-Phenotype (%): 6% and 12%
  Population Mitochondria Different-Phenotype (%): 1% and 2%
  Population Mitotic Cells (%): 28% and 33%
  Population Normal (%): 96%
  Population Pyknosed Nuclei (%): 9% and 11%
  Population Tubulin-Different-Phenotype (%): 1% and 8%
  Total Cell Count: 266 and 107
[3]
  Population Apoptotic (%): 94% and 66%
  Population Fragmented Nuclei (%): 26% and 17%
  Population Healthy Nuclei (%): 66% and 74%
  Population Hoechst High Intensity Objects (%): 1%
  Population Membrane Permeable-Phenotype (%): 3% and 7%
  Population Mitochondria Different-Phenotype (%): 3% and 7%
  Population Normal (%): 98%
  Population Pyknosed Nuclei (%): 6% and 8%
  Population Tubulin-Different-Phenotype (%): 2% and 3%
  Total Cell Count: 276 and 173
[4]
  Population Apoptotic (%): 92% and 75%
  Population Fragmented Nuclei (%): 26% and 19%
  Population Healthy Nuclei (%): 65% and 74%
  Population Hoechst High Intensity Objects (%): 3%
  Population Membrane Permeable-Phenotype (%): 4% and 11%
  Population Mitochondria Different-Phenotype (%): 0% and 1%
  Population Normal (%): 96%
  Population Pyknosed Nuclei (%): 8% and 6%
  Population Tubulin-Different-Phenotype (%): 2% and 5%
  Total Cell Count: 297 and 129
[5]
  Population Apoptotic (%): 96% and 84%
  Population Fragmented Nuclei (%): 25% and 15%
  Population Healthy Nuclei (%): 68% and 73%
  Population Hoechst High Intensity Objects (%): 1% and 3%
  Population Membrane Permeable-Phenotype (%): 5% and 7%
  Population Mitochondria Different-Phenotype (%): 3% and 5%
  Population Normal (%): 98% and 97%
  Population Pyknosed Nuclei (%): 6% and 11%
  Population Tubulin-Different-Phenotype (%): 3% and 4%
  Total Cell Count: 411 and 233
[6]
  Population Apoptotic (%): 97% and 89%
  Population Fragmented Nuclei (%): 20% and 16%
  Population Healthy Nuclei (%): 70% and 72%
  Population Hoechst High Intensity Objects (%): 1%
  Population Membrane Permeable-Phenotype (%): 5% and 7%
  Population Mitochondria Different-Phenotype (%): 2% and 4%
  Population Mitotic Cells (%): 2% and 10%
  Population Normal (%): 98%
  Population Pyknosed Nuclei (%): 9% and 10%
  Population Tubulin-Different-Phenotype (%): 2% and 1%
  Total Cell Count: 421 and 180

Source: ChEMBL document CHEMBL5724801, “EUbOPEN Chemogenomics Library - Multiplex” (2024)
